Measurements: PubChem BioAssay
Results filed as inconclusive are left out.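 Rule for the calls, unless noted: active = inhibition over a set limit, the all-compound mean plus 3 SD, in both replicate runs; inconclusive = over that limit in just one replicate run; inactive = at or under that limit in both runs.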

Experiments:
[1] = OD615 S. cerevisiae growth inhibition, permissive medium, pilot counter-assay, permissive growth control for S. cerevisiae lifespan shortening project (AID 705;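 active = growth inhibition above 25% in both replicates, a cutoff set 3 SD above the mean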); details: OD615, 24 h, at 10 µM, stronger effect = higher value
Summary of the method: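 System: S. cerevisiae with engineered DeaD lifespan system. Medium: SC raffinose/galactose permissive medium. Doses: single compound dose of 10 µM, 0.25% DMSO final. Schedule: 24 h exposure, 30 °C. Measured by: OD615 turbidity read. Read-out: growth inhibition.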

[2] = Restrictive medium S. cerevisiae growth inhibition, OD615, pilot screen of yeast lifespan reduction project, restrictive growth control (AID 706;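 active = growth inhibition above a set limit, 3 SD over mean compound inhibition, in both replicates, cut at about 43% in these data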;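 note: modified DeaD lifespan yeast strain shifted to restrictive glucose medium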); details: OD615, 48 h, at 10 µM, stronger effect = higher value
Summary of the method: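 Assay system – genetically modified Saccharomyces cerevisiae, DeaD replicative lifespan assay strain · Medium – CSMM-D glucose medium · Doses – 10 µM compound, 0.25% DMSO · Times – 4 h pre-incubation, 48 h exposure at 30 °C · Signal – optical density at 615 nm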

[3] = viability gain of MRP-1-high H69AR cells under doxorubicin, pilot screen, MRP-1 activator project, CellTiter-Glo, duplicate (AID 807;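 active = viability increase at or above a cutoff of the median across tested compounds plus 3 SD, cut at about 8.5% in these data, passing the limit was not always enough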;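 note: compound pretreatment 18-22 h then 72 h combined with doxorubicin; 0% = doxorubicin alone and 100% = vehicle without doxorubicin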); details: H69AR viability with doxorubicin, CellTiter-Glo luminescence; at 10 µM; stronger effect = higher value
[4] = growth suppression of beta-catenin knockout HCT116, pilot screen, human colon tumor cells (AID 823;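 active = cell viability at or below a set limit in both duplicate runs, the limit being the all-compound median minus 4 SD, cut at about 23% in these data, passing the limit was not always enough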;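 note: 0% = wells killed by 20 µM Hyamine and 100% = untreated DMSO cell wells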); details: CellTiter-Glo, 60 h, at 10 µM, stronger effect = lower value
[5] = growth suppression of PTEN-deleted HCT116, pilot screen, cell-based, HCT116 clonal line, CellTiter-Glo (AID 824;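 active = viability at or below 27.92% in each of two runs, the all-compound median minus 4 SD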;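 note: 0% = 20 µM Hyamine control and 100% = vehicle cell control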); details: 60 h, at 10 µM, stronger effect = lower value
[6] = inhibitors of the yeast RAM network, pilot screen, dse1pr::URA3 reporter, 5-FOA selection (AID 869);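 note: 0% = DMSO wells with no growth and 100% = 10 µM 1-NA-PP1 with full growth; RAM network block rescues cells from 5-FOA so hits raise OD615 growth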; details: S. cerevisiae dse1pr::URA3 5-FOA growth, OD615, 2 d; at 10 µM; stronger effect = higher value; strain carries analog-sensitive mutant Cbk1 kinase
[7] = RAM signaling pathway blockade in yeast – S. cerevisiae, Pdr1DBD-CYC8 efflux-inhibited sensitized strain, primary screen (AID 1298;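 active = RAM network inhibition above 8.4% in each of two replicates, 3 SD over the compound average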;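 note: 0% = DMSO untreated cells without growth and 100% = 10 µM 1-NA-PP1 full growth; higher means more yeast growth rescued from 5-FOA killing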); details: S. cerevisiae cbk1-as DSE1-URA3 strain, 5-FOA growth OD615, 2 d; at 50 µM; stronger effect = higher value

Cc1nnc(NC(=O)CSc2nnc(Cc3cccn3C)n2-c2cccc(C(F)(F)F)c2)s1
inactive: growth inhibition [1] -1.29% | growth inhibition [2] 13.7% | viability increase [3] -3.3% | viability [4] 98.8% | viability [5] 94% | inhibition [6] 0.075% | RAM network inhibition [7] 3.85%

CC1=C(C(N)=O)C(c2ccccc2)n2nc(-c3cccc(C)c3)nc2N1 (stereo not drawn)
inactive: growth inhibition [1] 3.1% | growth inhibition [2] 2.56% | viability increase [3] -2.74% | viability [4] 98.9% | viability [5] 97.1% | inhibition [6] 0.79% | RAM network inhibition [7] 3.91%

C=CCn1c(SCC(=C)C)nc2c1c(=O)[nH]c(=O)n2C
inactive: growth inhibition [1] -14.8% | growth inhibition [2] -25.6% | viability increase [3] -0.41% | viability [4] 109% | viability [5] 97% | inhibition [6] -0.415% | RAM network inhibition [7] 1.55%

CCOc1nonc1C(=N)/C(C(C)=O)=C(\C)O
inactive: growth inhibition [1] -12.6% | growth inhibition [2] -12.1% | viability increase [3] -1.06% | viability [4] 104% | viability [5] 98% | inhibition [6] 1.42% | RAM network inhibition [7] -0.48%

COC(=O)CCC(=O)Nc1nc(-c2ccccc2)cs1
inactive: growth inhibition [1] -18.5% | growth inhibition [2] -17.9% | viability increase [3] -0.35% | viability [4] 99% | viability [5] 99.1% | inhibition [6] 0.475% | RAM network inhibition [7] 11%

O=C(O)c1ccc(N2CCCCCC2)c(N2C(=O)c3ccccc3C2=O)c1
inactive: growth inhibition [1] -18% | growth inhibition [2] 4.7% | viability increase [3] -0.78% | viability [4] 108% | viability [5] 98.2% | inhibition [6] 0.945% | RAM network inhibition [7] 3.42%

COc1cccc(Nc2cc(C)nc3nc(C)nn23)c1
inactive: growth inhibition [1] -0.125% | growth inhibition [2] 4.21% | viability increase [3] -1.69% | viability [4] 108% | viability [5] 97.6% | inhibition [6] 1.68% | RAM network inhibition [7] 2.37%

O=C(Nc1ccccc1C1CC1)c1cccs1
inactive: growth inhibition [1] -10.4% | growth inhibition [2] -19.7% | viability increase [3] 1.09% | viability [4] 95% | viability [5] 96.9% | inhibition [6] 1.16% | RAM network inhibition [7] 0.36%

Oc1ccc(Br)cc1-c1nc2cnccn2c1NC1CCCC1
inactive: growth inhibition [1] -11.9% | growth inhibition [2] 1.74% | viability increase [3] -7.32% | viability [4] 55.5% | viability [5] 54.6% | inhibition [6] -0.895% | RAM network inhibition [7] -1.71%

OC(COc1ccc(Cl)c2ccccc12)CN1CCN(c2ccccn2)CC1 (stereo not drawn)
inactive: growth inhibition [1] -5.89% | growth inhibition [2] -11.6% | viability increase [3] -3.19% | viability [4] 94.9% | viability [5] 95.2% | inhibition [6] -0.275% | RAM network inhibition [7] 4.46%

Cc1ccccc1NC(=O)c1cnn(-c2ccccc2)c1NC(=O)c1ccco1
inactive: growth inhibition [1] -12.6% | growth inhibition [2] -3.13% | viability increase [3] -0.49% | viability [4] 103% | viability [5] 98.2% | inhibition [6] 0.855% | RAM network inhibition [7] 1.65%

CN(c1nnc(N)s1)C1CCCCC1
inactive: growth inhibition [1] 1.35% | growth inhibition [2] 14% | viability increase [3] -1.87% | viability [4] 104% | viability [5] 98.7% | inhibition [6] 2.38% | RAM network inhibition [7] 3.49%

O=C(Cn1cnc2c(nnn2-c2ccccc2)c1=O)N1CCCc2ccccc21
inactive: growth inhibition [1] -10% | growth inhibition [2] -10.4% | viability increase [3] 0.06% | viability [4] 101% | viability [5] 101% | inhibition [6] 1.55% | RAM network inhibition [7] 5.32%

CCCN1CCN(C(=O)C2CCN(S(=O)(=O)c3ccc4c(c3)oc(=O)n4C)CC2)CC1
inactive: growth inhibition [1] -6.11% | growth inhibition [2] -13.9% | viability increase [3] -0.29% | viability [4] 108% | viability [5] 98.5% | inhibition [6] 3.06% | RAM network inhibition [7] -1.87%

CCCC(NS(=O)(=O)c1ccc(Br)cc1)C(=O)O (stereo not drawn)
inactive: growth inhibition [1] -3.98% | growth inhibition [2] -0.42% | viability increase [3] -0.09% | viability [4] 104% | viability [5] 99.3% | inhibition [6] 0.57% | RAM network inhibition [7] 4.41%

CCOc1ccc(N(CC(=O)NCc2ccccc2)S(C)(=O)=O)cc1
inactive: growth inhibition [1] -0.02% | growth inhibition [2] -4.28% | viability increase [3] -1.14% | viability [4] 103% | viability [5] 101% | inhibition [6] 0.535% | RAM network inhibition [7] -0.46%

Cc1ccsc1C1C2=C(CC(C)(C)CC2=O)Nc2ncnn21 (stereo not drawn)
inactive: growth inhibition [1] -13.7% | growth inhibition [2] 11.9% | viability increase [3] -4.49% | viability [4] 101% | viability [5] 102% | inhibition [6] 1.98% | RAM network inhibition [7] 4.28%

CCCCC(=O)Nc1nc2ccc3nc(C)sc3c2s1
inactive: growth inhibition [1] -25.8% | growth inhibition [2] -2.65% | viability increase [3] -0.78% | viability [4] 81.3% | viability [5] 87.2% | inhibition [6] 2.27% | RAM network inhibition [7] 0.32%

Cc1cccc(NC(=O)C2CCCN2S(=O)(=O)c2cccc3cccnc23)c1 (stereo not drawn)
inactive: growth inhibition [1] -13% | growth inhibition [2] -6.59% | viability increase [3] -3.17% | viability [4] 85.3% | viability [5] 84% | inhibition [6] 0.065% | RAM network inhibition [7] 1.73%

COC(=O)c1ccc(CSc2nc3c(c(=O)n2-c2ccc(Br)cc2)SCC3)o1
inactive: growth inhibition [1] -15.5% | growth inhibition [2] -19.8% | viability increase [3] -3.79% | viability [4] 80.9% | viability [5] 76% | inhibition [6] 1.67% | RAM network inhibition [7] 7.53%

CCc1nnc(NC(=O)C2Cc3ccccc3C(=O)O2)s1 (stereo not drawn)
inactive: growth inhibition [1] -13.9% | growth inhibition [2] -14.9% | viability increase [3] 1.66% | viability [4] 102% | viability [5] 104% | inhibition [6] 1.32% | RAM network inhibition [7] 5.85%

C=CCOC(=O)c1[nH]c2c(c1C)C(=O)CC(c1cc(OC)c(OC)c(OC)c1)C2 (stereo not drawn)
inactive: growth inhibition [1] 1.75% | growth inhibition [2] 6.24% | viability increase [3] -0.05% | viability [4] 53.4% | viability [5] 66.7% | inhibition [6] 3.67% | RAM network inhibition [7] 5.97%

Cc1c(C(=O)NCc2ccc3c(c2)OCO3)sc2nc(-c3ccc(F)cc3)cn12
inactive: growth inhibition [1] -13.8% | growth inhibition [2] -14.9% | viability increase [3] 0.84% | viability [4] 108% | viability [5] 105% | inhibition [6] 2.14% | RAM network inhibition [7] 6.3%

Cc1cccc(OCCOCCSc2ncccn2)c1
inactive: growth inhibition [1] -8.47% | growth inhibition [2] 8.79% | viability increase [3] -1.63% | viability [4] 97.9% | viability [5] 94.8% | inhibition [6] 0.99% | RAM network inhibition [7] 6.33%
